The target of assay [1] is T1, Polyunsaturated fatty acid 5-lipoxygenase (Homo sapiens) (UniProt P09917).
T1 sequence (whole entry): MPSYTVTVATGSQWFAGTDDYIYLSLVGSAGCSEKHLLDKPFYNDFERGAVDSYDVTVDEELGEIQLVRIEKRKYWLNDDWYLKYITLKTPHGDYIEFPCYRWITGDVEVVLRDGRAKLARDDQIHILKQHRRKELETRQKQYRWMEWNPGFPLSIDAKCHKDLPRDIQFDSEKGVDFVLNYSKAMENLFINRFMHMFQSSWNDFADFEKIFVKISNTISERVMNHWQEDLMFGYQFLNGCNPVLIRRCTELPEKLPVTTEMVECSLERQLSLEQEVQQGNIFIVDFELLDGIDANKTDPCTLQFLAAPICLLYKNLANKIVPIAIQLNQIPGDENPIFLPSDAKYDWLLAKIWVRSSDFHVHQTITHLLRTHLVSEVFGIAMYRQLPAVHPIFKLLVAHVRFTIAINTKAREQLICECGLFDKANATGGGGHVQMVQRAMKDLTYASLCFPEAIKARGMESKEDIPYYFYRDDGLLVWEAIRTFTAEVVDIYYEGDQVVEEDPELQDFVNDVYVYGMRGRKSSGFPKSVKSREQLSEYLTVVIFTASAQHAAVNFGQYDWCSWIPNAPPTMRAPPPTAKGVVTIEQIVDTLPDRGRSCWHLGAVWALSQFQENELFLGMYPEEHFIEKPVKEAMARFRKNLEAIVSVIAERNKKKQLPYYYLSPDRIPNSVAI
Nature of the assay: Inhibition of human recombinant 5-lipoxygenase expressed in Escherichia coli MV1190 assessed as residual activity at 30 uM by cell free assay. The essentials:
(§1)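 Cell-free activity assay with isolated human recombinant 5-LO. Compounds screened at 30 μM in DMSO, with 0.3% v/v DMSO as vehicle and BWA4C as positive control. IC50 taken from concentration-response curves. Means ± SE, n = 4-5.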

The target in assay [2] is T2, Polyunsaturated fatty acid 5-lipoxygenase (Homo sapiens, UniProt P09917).
T2 sequence (P09917 whole entry): T1 sequence (whole entry)
Nature of the assay: Inhibition of 5-lipoxygenase in human neutrophils. The essentials: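 Human neutrophils stimulated with ionophore A23187 to probe FLAP-dependent 5-LO product formation. Compounds in DMSO (vehicle 0.3% v/v) screened at 30 μM and tested in concentration-response. A FLAP inhibitor served as control. n = 4-5 for the curves.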

For assay [3], the target named is Prostaglandin E synthase / mPGES-1 (Homo sapiens) (UniProt O14684). The assay can be described thus: Inhibition of Prostaglandin E2 synthase-1 in IL1-beta stimulated microsomal fraction of human A549 cell assessed as residual activity at 30 uM. The settings on record: Microsome.
The target in assay [4] is T1, Polyunsaturated fatty acid 5-lipoxygenase (Homo sapiens). The assay can be described thus: Inhibition of 5-lipoxygenase in human neutrophils assessed as residual activity at 30 uM; values are per cent of control.
Assay [5] deals with T2, Polyunsaturated fatty acid 5-lipoxygenase. The assay can be described thus: Inhibition of human recombinant 5-lipoxygenase expressed in Escherichia coli MV1190 by cell free assay. In short, it runs like this: as §1
The target in assay [6] is T1, Polyunsaturated fatty acid 5-lipoxygenase (Homo sapiens). Nature of the assay: Inhibition of 5-lipoxygenase in human neutrophils assessed as residual activity at 10 uM; values are per cent of control.
The target is the same in assay [7]. Nature of the assay: Inhibition of human recombinant 5-lipoxygenase expressed in Escherichia coli MV1190 assessed as residual activity at 10 uM by cell free assay; values are per cent of control.

SMILES strings stand for the structures.

Sequence of Prostaglandin E synthase / mPGES-1 (Homo sapiens) (O14684 whole entry, looked up): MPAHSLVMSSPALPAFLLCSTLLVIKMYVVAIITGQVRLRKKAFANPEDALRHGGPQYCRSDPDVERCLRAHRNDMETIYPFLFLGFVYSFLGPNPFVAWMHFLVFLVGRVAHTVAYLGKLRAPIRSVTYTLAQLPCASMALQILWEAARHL

What is called IC50 is the concentration needed to halve the response being measured. As a reminder, the residual activity is what remains of the control signal, in per cent. Regarding `c1ccc(CCCn2cc(-c3ccc(-c4ccc(Oc5ccccc5)cc4)cc3)nn2)cc1`, the remaining activity in assay [1] is 59.2%; in assay [3] it was 88.7%. In addition, the concentration for half-maximal inhibition (IC50) in assay [2] and in assay [5] was greater than 30 µM throughout. The residual activity in assay [4] is 70.1%.

As to `Cc1ccccc1CCn1cc(-c2ccc(-c3ccccc3COc3cc(C(F)(F)F)ccc3Cl)cc2)nn1`, the values for the remaining activity in assay [1] and in assay [3] were 82.5% and 87.9%, respectively. Also, the half-maximal inhibitory concentration (IC50) in assay [2] and in assay [5] was greater than 30 µM each time. In addition, the residual activity in assay [4] is 92.1%.

On to `O=C(OCc1cn(CSc2ccccc2)nn1)c1ccccc1`, for which the remaining activity in assay [1] came out at 80.8%; in assay [3], 76.1%. The IC50 was 9.3 µM in assay [2] and greater than 30 µM in assay [5]. The residual activity in assay [4] is 14.6%.

As to `Oc1ccc(-c2ccc(-c3cn(CSc4ccccc4)nn3)cc2)cc1`, the remaining activity in assay [1] was found to be 62.3%; in assay [3], 89%. The IC50 in assay [2] is 0.9 µM; in assay [5], greater than 30 µM. Further, in assay [6], the residual activity stood at 34.8%.

As for `Cc1ccccc1CCn1cc(-c2ccc(-c3ccc(N)cc3)cc2)nn1`, the remaining activity in assay [1] was 60.7%; in assay [3], 98.2%. The IC50 in assay [2] was 1.7 µM; in assay [5], greater than 30 µM. Also, the residual activity in assay [6] was determined as 22%.

With `Oc1ccc(-c2ccc(-c3cn(CCCc4ccccc4)nn3)cc2)cc1`, the remaining activity in assay [1] is 58.4%; in assay [3] it was 73.6%. In addition, the IC50 in assay [2] and in assay [5] was greater than 30 µM each time. For the same compound, in assay [4], the residual activity is 70.2%.

As for `CN(C)c1cccc2c(S(=O)(=O)Nc3ccc(-c4ccc(-c5cn(CCCc6ccccc6)nn5)cc4)cc3)cccc12`, the remaining activity in assay [1] is 5.1%; in assay [3], 85%. Besides, the IC50 in assay [2] came to 2.8 µM; in assay [5], 4.1 µM. In assay [6], the residual activity came to 21.2%.

With `FC(F)(F)c1ccc(Cl)c(OCc2ccccc2-c2ccc(-c3cn(CCCc4ccccc4)nn3)cc2)c1`, the remaining activity in assay [1] was 10.1%; in assay [3], 91.9%. In addition, the half-inhibitory concentration (IC50) in assay [2] is greater than 30 µM; in assay [5], 8.8 µM. The residual activity in assay [4] stood at 52.7%.

As for `O=C(O)c1ccc(Cn2cc(-c3ccc(-c4ccccc4)cc3)nn2)c([N+](=O)[O-])c1`, the values for the remaining activity in assay [1] and in assay [3] were 20% and 12%, respectively. For the same compound, the IC50 in assay [2] came out at 9.2 µM; in assay [5], 6.7 µM. Further, the residual activity in assay [4] is 20.1%.

`c1ccc(CCCn2cc(-c3ccc(-c4cc5ccccc5c5ccccc45)cc3)nn2)cc1`: the remaining activity in assay [1] is 82.9%; in assay [3] it was 78.2%. The IC50 in assay [2] and in assay [5] was greater than 30 µM each time. Besides, the residual activity in assay [4] was 85.7%.

Take `c1ccc(CCCn2cc(-c3ccc(-c4ccccc4COc4cccc5ccccc45)cc3)nn2)cc1`: the remaining activity was determined as 77.4% in assay [1] and 96.8% in assay [3]. Moreover, the half-inhibitory concentration (IC50) in assay [2] and in assay [5] was greater than 30 µM in each case. In addition, the residual activity in assay [4] is 79.9%.

For the compound `Cc1ccccc1CCn1cc(-c2ccc(-c3ccccc3COc3cccc4ccccc34)cc2)nn1`, the figures for the remaining activity in assay [1] and in assay [3] were 78.4% and 90%, respectively. The half-inhibitory concentration (IC50) in assay [2] and in assay [5] was greater than 30 µM each time. Further, the residual activity in assay [4] amounted to 84.5%.

On to `Oc1cccc(-c2ccc(-c3cn(CSc4ccccc4)nn3)cc2)c1`, for which the remaining activity came to 48.8% in assay [1] and 60.1% in assay [3]. For the same compound, the IC50 in assay [2] turned out to be 0.4 µM; in assay [5], 27 µM. Besides, in assay [6], the residual activity amounted to 1.1%.

For `O=Cc1ccc(-c2c(Cc3ccccc3)nnn2CSc2ccccc2)cc1`, the remaining activity in assay [1] was found to be 57.3%; in assay [3] it was 72.1%. Also, the IC50 is 6 µM in assay [2] and greater than 30 µM in assay [5]. In addition, in assay [6], the residual activity stood at 17.3%.

Turning to `O=C(O)c1ccc(S(=O)(=O)n2cc(-c3ccc(-c4ccccc4COc4cccc5ccccc45)cc3)nn2)cc1`, the IC50 in assay [2] came out at 0.6 µM; in assay [5], 0.8 µM. The remaining activity in assay [3] amounted to 59.8%. For the same compound, the residual activity in assay [6] amounted to 3.5%; in assay [7] it was 13.6%.

The values above are taken from ChEMBL document CHEMBL1687920, “Structure-based discovery of inhibitors of microsomal prostaglandin E2 synthase-1, 5-lipoxygenase and 5-lipoxygenase-activating protein: promising hits for the development of new anti-inflammatory agents” (J Med Chem, 2011).
